Measurements collected from several papers.
Protocols differ between the studies behind these lines.
PARP3: Protein mono-ADP-ribosyltransferase PARP3 (PARP3, Homo sapiens, UniProt Q9Y6F1)
ADRA1B: Alpha-1B adrenergic receptor (ADRA1B, Homo sapiens, UniProt P35368)
Mapk1: Mitogen-activated protein kinase 1 (Mapk1, Mus musculus, UniProt P63085)

| SMILES | target | effect on | action | technique | cell line | tested at | inhibition |
| --- | --- | --- | --- | --- | --- | --- | --- |
| O=C1CCCc2ccc(F)cc2N1 | PARP3 | enzyme activity | inhibitor | – | – | 10 µM | 0% |
| CN(C)C1CCN(CC#Cc2nn(C3CCCC3)c3nc(NCc4ccccc4)ncc23)C1 (centres unmarked) | Macrophage colony-stimulating factor 1 receptor (CSF1R, Homo sapiens, UniProt P07333) | enzyme activity | inhibitor | FRET | – | 1 µM | 82% |
| O=C(c1ccc(Cl)cc1)N(Cc1ccccc1)C1CCCCC1 | ADRA1B | cell-free assay | – | – | – | 10 µM | 11.3% |
| CCN1CCN(Cc2ccc(NC(=O)c3ccc(C)c(Oc4ccnc5[nH]ccc45)c3)cc2C(F)(F)F)CC1 | Microtubule-associated serine/threonine-protein kinase 4 (MAST4, Homo sapiens, UniProt O15021) | target engagement in cells | inhibitor | chemoproteomics | Huh-7 | 10 µM | -28.8% |
| Ic1cccc2cnccc12 | ADP-ribosyl cyclase/cyclic ADP-ribose hydrolase 1 (CD38, Homo sapiens, UniProt P28907) | enzyme activity | inhibitor | – | – | 10 µM | 0% |
| Cn1cnc(Br)c1C1=CN(c2ncnc3[nH]cnc23)CCS1 | Myosin-IIIa (MYO3A, Homo sapiens, UniProt Q8NEV4) | enzyme activity | inhibitor | radiometric | – | 50 nM | 19.3% |
| O=C1NCCCc2ccc(F)cc21 | PARP3 | enzyme activity | inhibitor | – | – | 10 µM | 63% |
| CNC(=O)c1cc2c(Oc3ccc(NC(=O)C4(C(=O)Nc5ccc(F)cc5)CC4)cc3)ccnc2cc1OC | Hepatocyte growth factor receptor (MET, Homo sapiens, UniProt P08581) | enzyme activity | inhibitor | radiometric | – | 1 µM | 99% |
| CC/C(=N\NC(=O)C(C)Nc1ccccc1)c1ccc(O)c(C)c1O (centres unmarked) | cAMP-dependent protein kinase catalytic subunit gamma (PRKACG, Homo sapiens, UniProt P22612) | enzyme activity | inhibitor | – | – | 0.1 µM | 34.9% |
| CCN(CC)CCNC(=O)c1c(C)[nH]c(/C=C2\C(=O)Nc3ccc(F)cc32)c1C | Mapk1 | enzyme activity | inhibitor | – | – | 10 µM | -14% |
| O=C(O)c1ncccc1O | Interstitial collagenase (MMP1, Homo sapiens, UniProt P03956) | enzyme activity | inhibitor | fluorescence | – | 1 mM | ~50% |
| O=C1CCCc2c(O)cccc2N1 | PARP3 | enzyme activity | inhibitor | – | – | 10 µM | 0% |
| Cc1ccc(Nc2nccc(N(C)c3ccc4c(C)n(C)nc4c3)n2)cc1S(N)(=O)=O | Mapk1 | enzyme activity | inhibitor | – | – | 10 µM | 3% |
| COc1cc(NC(C)=O)c(Cl)cc1C(=O)Nc1nccs1 | ADRA1B | cell-free assay | – | – | – | 10 µM | 4.3% |
| Nc1ccc2c(c1)CCCn1nnnc1-2 | PARP3 | enzyme activity | inhibitor | – | – | 10 µM | 0% |
| O=C1N=C(N2CCCCN2)S/C1=C\c1ccc(F)cc1O | Corticotropin-releasing factor receptor 1 (CRHR1, Homo sapiens, UniProt P34998) | ligand displacement | – | radioligand | – | 10 µM | < 10% |
| CCCNc1nc2ccccc2n1Cc1ccc(Cl)cc1 | ADRA1B | ligand displacement | – | – | – | 10 µM | 16.1% |
